ChEMBL document CHEMBL1212735, “Metronidazole resistance in Prevotella spp. and description of a new nim gene in Prevotella baroniae” (2010)
In brackets after ≈: the same amount, converted by molar mass.

Experiments:
Type in all cases: functional
Prevotella buccae = assay: Antimicrobial activity against Prevotella buccae LBN 465 deficient in nimI gene assessed as inhibition of growth after several passages on plates containing increasing concentration of compound by agar dilution method; conditions: Segatella buccae
How it was run: (§1)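 Induction of metronidazole resistance: bacterial suspensions inoculated onto brucella blood agar (5% sheep blood, hemin, vitamin K1) containing metronidazole at increasing concentrations, grown anaerobically at 37°C. Colonies growing at the highest concentration were retested for MIC by CLSI agar dilution on the same agar. Duplicate experiments.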

Prevotella baroniae [1] = assay: Antimicrobial activity against Prevotella baroniae LBN 427 expressing nimI gene assessed as inhibition of growth after three consecutive subcultures on compound free medium by agar dilution method; conditions: Segatella baroniae
How it was run: (§2)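 Stability of induced resistance: metronidazole-selected isolates were subcultured three consecutive times on drug-free brucella blood agar (5% sheep blood, hemin, vitamin K1) under anaerobic conditions, then MIC was redetermined by CLSI agar dilution. Resistance was called stable if the MIC held within ±1 dilution. Duplicate experiments.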

Prevotella bivia [2] = assay: Antimicrobial activity against Prevotella bivia LBN 371 deficient in nimI gene assessed as inhibition of growth after three consecutive subcultures on compound free medium by agar dilution method
How it was run: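 Resistance induction: bacterial suspensions were plated on supplemented brucella blood agar with rising metronidazole concentrations. Colonies from the highest concentration were tested by agar dilution. MIC was then redetermined after three consecutive subcultures on drug-free agar. Resistance counted as stable if the MIC held within ±1 dilution. Anaerobic growth at 37°C. Duplicate experiments.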

Prevotella nanceiensis [3] = assay: Antimicrobial activity against Prevotella nanceiensis LBN 293b deficient in nimI gene assessed as inhibition of growth after three consecutive subcultures on compound free medium by agar dilution method; conditions: Hoylesella nanceiensis; how it was run: as §2
Prevotella baroniae [4] = assay: Antimicrobial activity against Prevotella baroniae LBN 475 expressing nim gene assessed as inhibition of growth at 48 hrs by agar dilution method; conditions: Segatella baroniae, LBN 475, 48 h
How it was run: (§3)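 Metronidazole MIC by agar dilution (CLSI M11-A7) on brucella agar with 5% sheep blood, hemin and vitamin K1. Plates were read after 48 h at 35°C under anaerobic conditions. Susceptible was MIC ≤ 4 μg/ml and resistant MIC ≥ 8 μg/ml (EUCAST). B. fragilis ATCC 25285T and B. thetaiotaomicron ATCC 29741 were run as controls. Duplicate assays.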

Prevotella baroniae [5] = assay: Antimicrobial activity against Prevotella baroniae LBP 9 expressing nim gene assessed as inhibition of growth at 48 hrs by agar dilution method; conditions: Segatella baroniae, LBP 9, 48 h; how it was run: as §3
Prevotella bivia [6] = assay: Antimicrobial activity against Prevotella bivia LBN 333 deficient in nim gene assessed as inhibition of growth at 48 hrs by agar dilution method; conditions: LBN 333, 48 h; how it was run: as §3
Prevotella bivia [7] = assay: Antimicrobial activity against Prevotella bivia LBN 334 deficient in nim gene assessed as inhibition of growth at 48 hrs by agar dilution method; conditions: LBN 334, 48 h; how it was run: as §3
Prevotella bivia [8] = assay: Antimicrobial activity against Prevotella bivia LBN 343 deficient in nim gene assessed as inhibition of growth at 48 hrs by agar dilution method; conditions: LBN 343, 48 h
How it was run: (§4)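 Agar dilution MIC on brucella agar with 5% sheep blood, hemin and vitamin K1, following CLSI M11-A7. Plates read after 48 h at 35°C under anaerobic conditions, with B. fragilis ATCC 25285T and B. thetaiotaomicron ATCC 29741 as controls. Assays in duplicate. Isolates kept at −80°C in brucella broth with 15% glycerol. Interpretation used EUCAST breakpoints (S ≤4, R ≥8 μg/ml).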

Prevotella bivia [9] = assay: Antimicrobial activity against Prevotella bivia LBN 346 deficient in nim gene assessed as inhibition of growth at 48 hrs by agar dilution method; conditions: LBN 346, 48 h; how it was run: as §4
Prevotella bivia [10] = assay: Antimicrobial activity against Prevotella bivia LBN 350 deficient in nim gene assessed as inhibition of growth at 48 hrs by agar dilution method; conditions: LBN 350, 48 h; how it was run: as §3
Prevotella bivia [11] = assay: Antimicrobial activity against Prevotella bivia LBN 361 deficient in nim gene assessed as inhibition of growth at 48 hrs by agar dilution method; conditions: LBN 361, 48 h; how it was run: as §3
Prevotella bivia [12] = assay: Antimicrobial activity against Prevotella bivia LBP 51 deficient in nim gene assessed as inhibition of growth at 48 hrs by agar dilution method; conditions: LBP 51, 48 h; how it was run: as §3
Prevotella bivia [13] = assay: Antimicrobial activity against Prevotella bivia LBP 78 deficient in nim gene assessed as inhibition of growth at 48 hrs by agar dilution method; conditions: LBP 78, 48 h; how it was run: as §3
Prevotella nanceiensis [14] = assay: Antimicrobial activity against Prevotella nanceiensis LBN 298 deficient in nim gene assessed as inhibition of growth at 48 hrs by Etest method; conditions: Hoylesella nanceiensis, LBN 298, 48 h
How it was run: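 Metronidazole Etest, per the manufacturer's instructions, on brucella blood agar with hemin and vitamin K1. Read after 48 h at 35°C under anaerobic conditions. Breakpoints were ≤ 4 μg/ml susceptible and ≥ 8 μg/ml resistant (EUCAST). Duplicate assays.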

Prevotella nanceiensis [15] = assay: Antimicrobial activity against Prevotella nanceiensis LBP 66 deficient in nim gene assessed as inhibition of growth at 48 hrs by agar dilution method; conditions: Hoylesella nanceiensis, LBP 66, 48 h; how it was run: as §3
Prevotella bivia [16] = assay: Antimicrobial activity against slow growing colonies of Prevotella bivia LBN 332 deficient in nim gene assessed as inhibition of growth at 48 hrs by agar dilution method; conditions: LBN 332, 48 h
How it was run: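 Slowly growing colonies inside the Etest inhibition zone, seen after prolonged incubation (an additional 72 h after the 48 h reading), were subcultured without antibiotic. They were then retested for metronidazole MIC by agar dilution on supplemented brucella blood agar under anaerobic conditions.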

Prevotella bivia [17] = assay: Antimicrobial activity against slow growing colonies of Prevotella bivia LBN 445 deficient in nim gene assessed as inhibition of growth at 48 hrs by agar dilution method; conditions: LBN 445, 48 h
How it was run: (§5)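 Metronidazole MIC by agar dilution per CLSI M11-A7 on brucella agar with 5% sheep blood, hemin and vitamin K1. Plates incubated anaerobically at 35°C and read at 48 h, with a second reading after a further 72 h. B. fragilis ATCC 25285T and B. thetaiotaomicron ATCC 29741 served as controls. Done in duplicate; EUCAST breakpoints applied (S ≤4, R ≥8 μg/ml).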

Prevotella bivia [18] = assay: Antimicrobial activity against slow growing colonies of Prevotella bivia LBN 478 deficient in nim gene assessed as inhibition of growth at 48 hrs by agar dilution method; conditions: LBN 478, 48 h; how it was run: as §5
Prevotella bivia [19] = assay: Antimicrobial activity against slow growing colonies of Prevotella bivia LBP 4 deficient in nim gene assessed as inhibition of growth at 48 hrs by agar dilution method; conditions: LBP 4, 48 h; how it was run: as §5
Prevotella bivia [20] = assay: Antimicrobial activity against slow growing colonies of Prevotella bivia LBP 65 deficient in nim gene assessed as inhibition of growth at 48 hrs by agar dilution method; conditions: LBP 65, 48 h; how it was run: as §5
Prevotella nanceiensis [21] = assay: Antimicrobial activity against slow growing colonies of Prevotella nanceiensis LBN 298 deficient in nim gene assessed as inhibition of growth at 48 hrs by agar dilution method; conditions: Hoylesella nanceiensis, LBN 298, 48 h; how it was run: as §5
Prevotella baroniae [22] = assay: Antimicrobial activity against Prevotella baroniae LBN 427 expressing nimI gene assessed as inhibition of growth after several passages on plates containing increasing concentrations of compound by agar dilution method; conditions: Segatella baroniae; how it was run: as §1
Prevotella baroniae [23] = assay: Antimicrobial activity against Prevotella baroniae LBP19 expressing nimI gene assessed as inhibition of growth after several passages on plates containing increasing concentration of compound by agar dilution method; conditions: Segatella baroniae; how it was run: as §1

Cc1ncc([N+](=O)[O-])n1CCO [METRONIDAZOLE] showed an MIC (Prevotella buccae) of 128 µg/mL (≈ 748 µM), an MIC (Prevotella baroniae [1]) of 128 µg/mL (≈ 748 µM) and an MIC (Prevotella bivia [2]) greater than 256 µg/mL. The MIC (Prevotella nanceiensis [3]) was 256 µg/mL (≈ 1500 µM), the MIC (Prevotella baroniae [4]) was 4 µg/mL (≈ 23.4 µM) and the MIC (Prevotella baroniae [5]) was 2 µg/mL (≈ 11.7 µM). The MIC (Prevotella bivia [6]) was 2 µg/mL (≈ 11.7 µM), the MIC (Prevotella bivia [7]) was 2 µg/mL (≈ 11.7 µM) and the MIC (Prevotella bivia [8]) was 1 µg/mL (≈ 5.84 µM). For the same molecule, the MIC (Prevotella bivia [9]) was 1 µg/mL (≈ 5.84 µM), the MIC (Prevotella bivia [10]) was 2 µg/mL (≈ 11.7 µM) and the MIC (Prevotella bivia [11]) was 2 µg/mL (≈ 11.7 µM). The MIC (Prevotella bivia [12]) was 2 µg/mL (≈ 11.7 µM), the MIC (Prevotella bivia [13]) was 4 µg/mL (≈ 23.4 µM) and the MIC (Prevotella nanceiensis [14]) was 4 µg/mL (≈ 23.4 µM). It also gave an MIC (Prevotella nanceiensis [15]) of 2 µg/mL (≈ 11.7 µM), an MIC (Prevotella bivia [16]) of 32 µg/mL (≈ 187 µM) and an MIC (Prevotella bivia [17]) of 16 µg/mL (≈ 93.5 µM). The MIC (Prevotella bivia [18]) was 8 µg/mL (≈ 46.7 µM), the MIC (Prevotella bivia [19]) was 32 µg/mL (≈ 187 µM) and the MIC (Prevotella bivia [20]) was 32 µg/mL (≈ 187 µM). It also gave an MIC (Prevotella nanceiensis [21]) of 32 µg/mL (≈ 187 µM), an MIC (Prevotella baroniae [22]) of 128 µg/mL (≈ 748 µM) and an MIC (Prevotella baroniae [23]) of 128 µg/mL (≈ 748 µM).
